pIC50: −log10 of the molar value.
Key:
HCT-15 = test: Cytotoxicity against human HCT15 cells after 2 days by cell counting kit-8 analysis; type: functional, cell-based; details: HCT-15, 48 h
Procedure, shortened: (§1)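 Cells grown per supplier's instructions, seeded at 2-4 × 10⁴ cells/well and incubated overnight in medium with 10% FBS at 37 °C, 5% CO₂. On day 2, after 4 h FBS starvation, medium was replaced with medium containing graded compound concentrations. Absorbance read at 450 nm. IC50 from a four-parameter logistic fit. Three independent experiments in triplicate, mean ± S.D.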

[1] = biological target: DNA topoisomerase 2-alpha (Homo sapiens) (UniProt P11388); test: Inhibition of human DNA topoisomerase-2alpha-mediated relaxation of supercoiled pBR322 at 100 uM after 30 mins using ethidium bromide staining by agarose gel electrophoresis
Chain of DNA topoisomerase 2-alpha (Homo sapiens) (P11388 whole entry): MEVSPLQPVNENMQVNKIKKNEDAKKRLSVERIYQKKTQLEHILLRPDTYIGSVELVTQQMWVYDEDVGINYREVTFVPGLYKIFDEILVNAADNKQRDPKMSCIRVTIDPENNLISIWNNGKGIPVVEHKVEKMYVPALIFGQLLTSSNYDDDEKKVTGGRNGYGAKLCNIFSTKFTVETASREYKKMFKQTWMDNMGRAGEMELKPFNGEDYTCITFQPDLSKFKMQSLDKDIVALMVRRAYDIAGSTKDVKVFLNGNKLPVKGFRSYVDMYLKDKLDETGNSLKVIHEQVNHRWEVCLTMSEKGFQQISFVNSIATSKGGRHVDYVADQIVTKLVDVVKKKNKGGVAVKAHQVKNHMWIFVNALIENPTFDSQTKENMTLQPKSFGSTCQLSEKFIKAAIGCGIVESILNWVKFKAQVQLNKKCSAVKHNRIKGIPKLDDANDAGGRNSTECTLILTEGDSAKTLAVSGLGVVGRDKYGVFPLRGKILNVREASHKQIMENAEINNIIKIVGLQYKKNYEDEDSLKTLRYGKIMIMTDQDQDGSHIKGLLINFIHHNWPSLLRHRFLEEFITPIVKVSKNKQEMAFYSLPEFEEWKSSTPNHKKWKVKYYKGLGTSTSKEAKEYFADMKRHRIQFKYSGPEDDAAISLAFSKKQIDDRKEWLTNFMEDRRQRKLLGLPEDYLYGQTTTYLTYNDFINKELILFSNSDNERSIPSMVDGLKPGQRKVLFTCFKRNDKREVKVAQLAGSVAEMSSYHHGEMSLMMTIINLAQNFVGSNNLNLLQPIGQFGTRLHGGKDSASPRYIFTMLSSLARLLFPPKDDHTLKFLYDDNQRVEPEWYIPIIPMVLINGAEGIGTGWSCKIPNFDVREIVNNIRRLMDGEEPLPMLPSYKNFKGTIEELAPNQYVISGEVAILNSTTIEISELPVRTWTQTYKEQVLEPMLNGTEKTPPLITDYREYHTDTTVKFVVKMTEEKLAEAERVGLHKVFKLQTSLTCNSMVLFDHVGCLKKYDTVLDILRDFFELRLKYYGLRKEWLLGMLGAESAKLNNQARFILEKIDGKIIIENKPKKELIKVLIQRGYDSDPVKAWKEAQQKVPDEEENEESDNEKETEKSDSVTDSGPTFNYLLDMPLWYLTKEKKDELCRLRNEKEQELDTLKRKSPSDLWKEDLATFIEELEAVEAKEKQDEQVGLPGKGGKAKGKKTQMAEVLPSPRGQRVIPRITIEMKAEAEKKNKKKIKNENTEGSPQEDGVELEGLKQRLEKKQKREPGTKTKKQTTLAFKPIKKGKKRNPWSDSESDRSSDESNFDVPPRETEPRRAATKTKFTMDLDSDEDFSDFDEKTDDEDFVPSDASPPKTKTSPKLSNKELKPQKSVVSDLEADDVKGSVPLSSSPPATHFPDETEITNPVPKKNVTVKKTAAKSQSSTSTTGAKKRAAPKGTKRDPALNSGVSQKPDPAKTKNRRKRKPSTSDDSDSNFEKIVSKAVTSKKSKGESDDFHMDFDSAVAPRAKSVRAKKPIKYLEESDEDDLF
Procedure, shortened: (§2)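 200 ng supercoiled pBR322 with 1 unit human topo IIα, with or without compound. Buffer was 10 mM Tris-HCl pH 7.9, 50 mM NaCl, 5 mM MgCl₂, 1 mM EDTA, 1 mM ATP and bovine serum albumin. Incubated 30 min at 30 °C, stopped with EDTA. Products run on 1% agarose gel, 25 V, 4 h, TAE buffer. Compound stocks 20 mM in DMSO.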

T47D = test: Cytotoxicity against human T47D cells after 2 days by cell counting kit-8 analysis; type: functional, cell-based; details: 48 h; procedure, shortened: as §1
HEK293 = test: Cytotoxicity against human HEK293 cells after 2 days by cell counting kit-8 analysis; type: cell-based; details: HEK293, 48 h; procedure, shortened: as §1
[2] = biological target: DNA topoisomerase 2-alpha (Homo sapiens) (UniProt P11388); test: Inhibition of human DNA topoisomerase-2alpha-mediated relaxation of supercoiled pBR322 at 20 uM after 30 mins using ethidium bromide staining by agarose gel electrophoresis; procedure, shortened: as §2
[3] = biological target: T1, DNA topoisomerase 1 (Homo sapiens) (UniProt P11387); test: Inhibition of recombinant human DNA topoisomerase-1-mediated relaxation of supercoiled pBR322 at 100 uM after 30 mins using ethidium bromide staining by agarose gel electrophoresis
T1 sequence (whole entry): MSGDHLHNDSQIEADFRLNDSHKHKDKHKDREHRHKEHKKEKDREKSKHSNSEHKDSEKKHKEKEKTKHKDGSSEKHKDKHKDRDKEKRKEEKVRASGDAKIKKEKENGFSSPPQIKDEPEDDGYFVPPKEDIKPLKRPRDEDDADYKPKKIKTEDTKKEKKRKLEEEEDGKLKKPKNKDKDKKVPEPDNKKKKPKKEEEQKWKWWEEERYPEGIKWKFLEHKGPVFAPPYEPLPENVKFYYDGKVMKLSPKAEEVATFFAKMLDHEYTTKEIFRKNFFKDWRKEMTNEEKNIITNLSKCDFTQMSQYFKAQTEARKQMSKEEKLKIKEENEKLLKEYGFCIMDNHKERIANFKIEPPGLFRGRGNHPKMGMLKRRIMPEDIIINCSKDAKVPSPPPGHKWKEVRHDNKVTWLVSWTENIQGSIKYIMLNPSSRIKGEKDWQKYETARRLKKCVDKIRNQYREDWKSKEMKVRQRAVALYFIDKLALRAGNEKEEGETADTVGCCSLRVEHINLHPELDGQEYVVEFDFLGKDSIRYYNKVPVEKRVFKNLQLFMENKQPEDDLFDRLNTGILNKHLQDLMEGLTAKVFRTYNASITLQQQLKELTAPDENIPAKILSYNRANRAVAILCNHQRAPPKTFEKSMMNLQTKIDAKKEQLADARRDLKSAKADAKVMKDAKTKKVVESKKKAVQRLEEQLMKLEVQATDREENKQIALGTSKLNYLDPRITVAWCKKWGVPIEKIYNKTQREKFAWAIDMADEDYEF
Procedure, shortened: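 Compounds from 20 mM DMSO stocks. 100 ng pBR322 plasmid DNA with 1 unit recombinant human topo I, with or without compound, 37 °C for 30 min. Relaxation buffer was 10 mM Tris-HCl pH 7.9, 150 mM NaCl, 0.1% BSA, 1 mM spermidine. Relaxation of supercoiled DNA assessed by gel imaging.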

DU-145 = test: Cytotoxicity against human DU145 cells after 2 days by cell counting kit-8 analysis; type: functional, cell-based; details: DU-145, 48 h; procedure, shortened: as §1

SMILES	pIC50 (HCT-15)	inhibition [1] [%]	pIC50 (T47D)	pIC50 (HEK293)	inhibition [2] [%]	inhibition [3] [%]	pIC50 (DU-145)
Oc1cccc(-c2cc(-c3ccccc3)nc(-c3cccc(Cl)c3)c2)c1	5.59	81.1	5.43	5.51	49.1	11.5	5.56
Oc1ccc(-c2cc(-c3cccnc3)nc(-c3ccccc3Cl)c2)cc1		0				0.9	
Oc1cccc(-c2cc(-c3cccnc3)nc(-c3cccc(Cl)c3)c2)c1		0				27.6	
Oc1ccc(-c2cc(-c3ccsc3)nc(-c3ccccc3Cl)c2)cc1	5.23	80.5	5.21	5.23	29.2	4.1	5.41
Oc1cccc(-c2cc(-c3ccccc3)nc(-c3ccc(Cl)cc3)c2)c1	5.09	76.3	4.95	4.93	53	7.1	4.95
Oc1cccc(-c2cc(-c3ccsc3)nc(-c3ccccc3Cl)c2)c1	5.60	77.1	5.61	5.57	15.7	0	5.71
Oc1ccc(-c2cc(-c3ccccn3)nc(-c3ccccc3Cl)c2)cc1		21.1				5.2	
Oc1ccc(-c2cc(-c3ccsc3)nc(-c3cccc(Cl)c3)c2)cc1	5.24	83.7	5.13	5.57	0	26	5.21
COc1cc([C@@H]2c3cc4c(cc3[C@@H](O[C@@H]3O[C@@H]5CO[C@@H](C)O[C@H]5[C@H](O)[C@H]3O)[C@H]3COC(=O)[C@H]23)OCO4)cc(OC)c1O [ETOPOSIDE]	5.93		5.62	5.92	20		5.92
COc1cccc2c1C(=O)c1c(O)c3c(c(O)c1C2=O)C[C@@](O)(C(=O)CO)C[C@@H]3O[C@H]1C[C@H](N)[C@H](O)[C@H](C)O1 [DOXORUBICIN]	5.99		5.98	5.87			5.96
Oc1ccc(-c2cc(-c3ccc(Cl)cc3)nc(-c3ccccn3)c2)cc1	4.67	66.7	4.59	4.57	13.1	12.7	4.65
Oc1cccc(-c2cc(-c3cccc(Cl)c3)nc(-c3ccco3)c2)c1	5.61	70.1	5.45	5.60	4.8	5.5	5.69
Oc1ccc(-c2cc(-c3ccccc3)nc(-c3ccccc3Cl)c2)cc1	5.30	77.5	5.26	5.41	5.5	13.6	5.55
Oc1cccc(-c2cc(-c3ccncc3)nc(-c3ccc(Cl)cc3)c2)c1	5.58	51.7	5.48	5.54	12.9	8	5.60
Oc1cccc(-c2cc(-c3ccccn3)nc(-c3ccccc3Cl)c2)c1		19.1				0	
Oc1cccc(-c2cc(-c3ccc(Cl)cc3)nc(-c3cccs3)c2)c1	5.03	75.5	4.98	4.93	54.2	15.1	4.94
Oc1ccc(-c2cc(-c3ccncc3)nc(-c3ccc(Cl)cc3)c2)cc1		2.4				5.9	
Oc1ccc(-c2cc(-c3ccco3)nc(-c3ccccc3Cl)c2)cc1	5.26	77.8	5.26	5.37	7.7	3.9	5.28
